Hits are enriched below; roughly 2.4% of the tested compounds scored in any of these assays.
M18AAP inhibitor: blocks P. falciparum M18 aspartyl aminopeptidase; inhibition, % at 7.35 µM; 290,000 compounds, 1.2% hits; recombinant PfM18AAP, H-Glu-NHMec fluorogenic cleavage; AID 1822;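 active = inhibition above the campaign mean inhibition over all tested compounds plus 3 SD, cut at about 28% in these data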
PfGluPho inh: PfG6PD (Plasmodium falciparum) enzyme inhibition. 350,000 compounds, 0.78% hits. inhibition, % at 20 µM. PfGluPho enzyme, NADPH resazurin-diaphorase fluorescence. AID 504690;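 active = inhibition reaching at least a set limit at 20 µM in the primary screen, cut at about 59% in these data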
APOBEC3G inh: APOBEC3G (human) deaminase inhibition | Q9HC16 | recombinant A3G, ssDNA deamination FAM/TAMRA fluorescence | inhibition, % at 20 µM | 330,000 compounds, 0.28% hits;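 active = inhibition of at least 40% at 20 µM, with no more than 30% in the related APOBEC3A deaminase screen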
APOBEC3A inh: blocks human APOBEC3A ssDNA deamination; recombinant A3A, FAM/TAMRA ssDNA deamination fluorescence; inhibition, % at 20 µM; 330,000 compounds, 0.41% hits;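 active = at least 40% inhibition at 20 µM here, with at most 30% in a related deaminase screen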
UBC9 SUMO inh: blocks human SUMOylation mediated by UBC9; 290,000 compounds, 0.36% hits; P63279; inhibition, % at 35 µM; HTRF SUMOylation assay, SAE1/SAE2 + UBC9, in vitro; in the data active = inhibition above about 50%, passing the limit was not always enough
HKDC1 inh: HKDC1 (human) hexokinase inhibition; Q2TB90; 340,000 compounds, 0.16% hits; recombinant HKDC1, G6PDH/diaphorase resazurin coupled fluorescence; inhibition, % at 20 µM;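 active = inhibition above about 35% when tested at 20 µM, limit read from the data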
Target sequence (Q2TB90 whole entry, looked up): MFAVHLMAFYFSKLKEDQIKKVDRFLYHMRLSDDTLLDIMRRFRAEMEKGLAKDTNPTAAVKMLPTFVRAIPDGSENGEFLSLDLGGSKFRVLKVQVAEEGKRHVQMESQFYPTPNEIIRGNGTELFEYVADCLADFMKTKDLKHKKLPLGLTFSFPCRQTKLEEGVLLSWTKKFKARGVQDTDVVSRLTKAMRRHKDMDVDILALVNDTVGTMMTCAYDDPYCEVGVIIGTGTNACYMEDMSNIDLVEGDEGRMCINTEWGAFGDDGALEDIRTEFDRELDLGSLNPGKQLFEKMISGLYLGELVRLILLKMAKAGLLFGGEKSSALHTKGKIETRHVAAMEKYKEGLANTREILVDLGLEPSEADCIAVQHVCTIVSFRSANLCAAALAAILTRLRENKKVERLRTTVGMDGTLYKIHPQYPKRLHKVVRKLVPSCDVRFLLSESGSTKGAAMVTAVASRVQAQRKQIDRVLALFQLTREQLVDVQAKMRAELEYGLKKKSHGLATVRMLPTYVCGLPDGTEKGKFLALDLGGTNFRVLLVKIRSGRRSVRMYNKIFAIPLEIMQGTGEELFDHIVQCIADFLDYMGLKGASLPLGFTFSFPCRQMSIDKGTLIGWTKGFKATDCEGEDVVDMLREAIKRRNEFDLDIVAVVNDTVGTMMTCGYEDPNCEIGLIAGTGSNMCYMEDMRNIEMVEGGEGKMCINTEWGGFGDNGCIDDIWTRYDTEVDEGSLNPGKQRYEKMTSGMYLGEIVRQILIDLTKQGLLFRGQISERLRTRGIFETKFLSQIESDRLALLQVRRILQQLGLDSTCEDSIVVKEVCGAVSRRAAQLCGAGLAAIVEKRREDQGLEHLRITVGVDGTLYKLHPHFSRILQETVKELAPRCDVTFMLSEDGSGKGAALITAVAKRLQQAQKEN
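Test system: HK5 enzyme. Quantity: 5 µg/mL HK5 final. Reagent: glucose and ATP substrates. Schedule: 90 min reaction incubation at room temperature, dark. Technique: resazurin-to-resorufin fluorescence via G6PDH and diaphorase coupling, 525/613 nm. Control set: DMSO wells with and without enzyme mix.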
Hits are given with their value; – = inactive; · = not tested or not shown.

SMILES	M18AAP inhibitor	PfGluPho inh	APOBEC3G inh	APOBEC3A inh	UBC9 SUMO inh	HKDC1 inh
COC(=O)CCC(=O)NC(=S)Nc1sc(C)c(C)c1C(N)=O	–	–	–	–	–	–
C/C(CC(=O)NCc1ccco1)=N\NC(=O)CC#N	30	–	–	–	–	–
c1cc(Nc2ncnc3sc4c(c23)CCC4)ccn1	–	–	–	–	54	–
Cc1cc(C)cc(N2C(=O)C=CC2=O)c1	·	86	·	·	·	–
COc1ccc(N2CC(C(=O)Nc3nnc(SCC(=O)c4ccccc4)s3)CC2=O)cc1 (stereo not given)	–	–	–	–	–	–
COc1ccc2ccccc2c1C1CC(=O)N2CN(C)CSC2=C1C#N (stereo not given)	–	79.3	–	–	–	–
CC(C)Cn1cnc2c1c(=O)n(CC(=O)Nc1ccc3c(c1)OCO3)c(=O)n2Cc1ccccc1	–	–	–	–	–	–
CCNC(=S)N/N=C(\C)c1ccc(N2CCOCC2)cc1	29	–	–	–	–	–
CC[n+]1c(/C=C/N(C)c2ccccc2)oc2ccc(Cl)cc21	–	–	–	–	–	–
CCC1=NN(C(=O)C(=O)Nc2ccc(OC)cc2)C(O)(C(F)(F)F)C1 (stereo not given)	–	–	–	–	–	–
O=C(O)C1Nc2c(O)cccc2C2C=CCC12 (stereo not given)	–	–	–	–	97	–
CCc1ccc(NC(=O)NNC(=O)c2cc3ccccc3cc2O)cc1	–	–	–	–	·	–
CC1(C)Cc2c(sc3ncnc(NN)c23)CO1	30	–	–	–	–	–
O=C(O)C1C2CCC(C2)C1C(=O)Nc1cc(F)ccc1F (stereo not given)	–	–	–	–	–	–
CCCC(=O)NC(c1ccccc1Cl)c1ccc2cccnc2c1O (stereo not given)	–	–	–	–	93	–
Cc1cc(N2C(=O)C=CC2=O)c([N+](=O)[O-])cc1C	–	91	–	–	–	–
COc1ccc(S(=O)(=O)C(C#N)c2nc3ccccc3nc2N2CCCCC2)cc1 (stereo not given)	–	–	41	–	–	–
O=C1C=CC(=O)N1c1ccc(OC(F)F)cc1	–	87	·	·	–	–
Cc1[nH][nH]c(=O)c1C(c1c(C)[nH][nH]c1=O)c1cn(Cc2ccccc2Cl)c2ccccc12	–	–	·	·	70	–
CC1C2CC(C(S(=O)(=O)N3CCOCC3)C2=O)C1(C)C (stereo not given)	–	–	–	–	–	–
CC1=C(C#N)C(=O)N(C2CCS(=O)(=O)C2)C(=O)/C1=C\c1ccc(C)o1 (stereo not given)	30.1	·	–	–	61.2	·
CCNc1nc(=S)nc(NC(C)C)[nH]1	30	–	–	–	–	–
COc1ccc(C(C(=O)NCC2CCCO2)N(C(=O)CNC(=O)c2ccco2)c2cc(C)ccc2C)cc1OC (stereo not given)	–	–	–	–	–	–
Cc1ccc(-n2c(C)n[nH]c2=S)cc1	30	–	·	·	–	–
CCn1cnc2cc(NCc3ccc(OC)cc3)ccc21	–	–	–	–	–	–
SMILES	M18AAP inhibitor	PfGluPho inh	APOBEC3G inh	APOBEC3A inh	UBC9 SUMO inh	HKDC1 inh
CC(=O)C1=C(c2ccccc2)NC(=O)NC1c1ccc2c(c1)OCO2 (stereo not given)	–	–	–	–	–	–
CCC1([N+](=O)[O-])COC(c2ccc(Cl)cc2)OC1 (stereo not given)	·	–	·	·	·	–
CC(NC(=O)c1cccc(F)c1)C1CC2CCC1C2 (stereo not given)	·	–	–	–	·	–
Cc1cccc(C2Nc3ccccc3C(=O)N2NC(=O)c2ccc([N+](=O)[O-])cc2)n1 (stereo not given)	40	–	–	–	–	–
Clc1ccc(Cl)c(-c2ccc(/C=N/c3ncn[nH]3)o2)c1	30	–	–	–	–	–
C=CCn1c(SCC(=O)c2ccc(O)c(O)c2)nnc1-c1cccc(C)c1	·	–	–	–	·	–
O=C(Cc1csc(-c2ccc(Cl)cc2)n1)Nc1cccc(S(=O)(=O)NC2=NCCC2)c1	·	–	–	–	·	–
C=CCn1c(SCC(=O)Nc2cc(C)cc(C)c2)nnc1-c1cnccn1	–	–	–	–	–	–
O=C(COc1cccc(Br)c1)Nc1ccc(Cl)c(S(=O)(=O)N2CCOCC2)c1	·	–	–	–	·	–
S=C1NCCOCCOCCOCCOCCN1	–	–	–	–	–	–
COC(=O)COc1ccc2c(c1)O/C(=C\c1ccco1)C2=O	–	–	–	–	–	–
Nc1c(C(=O)N/N=C/c2cccnc2)oc2nc(-c3ccco3)cc(-c3ccco3)c12	–	–	–	–	95	–
COc1ccc(C/C(C)=N/Nc2nc(C)cc(=O)[nH]2)cc1	31	–	–	–	–	–
COC1=C(N)C(=O)c2nc(-c3nc(C(=O)O)c(C)c(-c4ccc(OC)c(OC)c4O)c3N)ccc2C1=O	–	93.0	–	–	–	–
Cc1occc1C(=O)Nc1nnc(C(F)(F)F)s1	–	–	–	–	–	–
CC(=O)NN1C(=O)c2ccccc2NC1c1ccccn1 (stereo not given)	40	–	–	–	–	–
CC(C)(C)CC(=O)Nc1ccc(S(=O)(=O)NC2=NCCCCC2)cc1	·	–	–	–	·	–
Cc1cc(C)c(S(=O)(=O)Nc2ccc(O)cc2)cc1C	–	–	–	–	–	–
CCOc1ccc(N2CSC3=C(C#N)C(c4ccco4)CC(=O)N3C2)cc1 (stereo not given)	32.7	–	–	–	–	–
COc1ccc(-c2cc(C(F)(F)F)n3ncc(C(=O)NCc4ccco4)c3n2)cc1	–	–	–	–	63.7	–
Nc1ccccc1-c1ccccc1N	–	–	–	–	–	–
COC(=O)c1scc(S(C)(=O)=O)c1-n1cccc1	–	–	–	–	–	–
Clc1ccc(CN2C3=NCCN3c3ccccc32)cc1	–	–	–	–	–	–
CC(=O)c1ccc(NC(=O)CC2Nc3cccc4cccc(c34)NC2=O)cc1 (stereo not given)	29	–	–	–	96	–
Cc1[nH][nH]c(=O)c1C(c1ccc(-c2ccc(Cl)cc2Cl)o1)c1c(C)[nH][nH]c1=O	–	·	·	·	91	·
COc1ccc(-c2csc(NC(=O)c3cc(=O)c4ccccc4o3)n2)cc1OC	–	67.0	–	–	–	–
O=C(Nc1ccc(F)cc1F)N1CCCN(c2ccc([N+](=O)[O-])cn2)CC1	–	–	–	–	–	–
Cc1ccc(-c2[nH]c(-c3ccc(C(=O)O)cc3)nc2-c2ccccc2)cc1	–	–	–	–	58	–
Cc1ccc2oc(-c3ccc(C)c(NC(=O)Cc4cccs4)c3)nc2c1	–	–	–	–	56.1	–
